Rows were chosen to be rich in hits. Some 5.5% of all compounds tested hit in one or more screens of this group.
STAT1 act = STAT1 signaling activators, primary screen, cell-based, HTS, luciferase reporter | NIH 3T3 STAT1-luciferase reporter, IFN-gamma, luminescence; 100% = IFN-gamma alone, no compound | 2.6% of 200,000 active | activation (% of control), % at 5.5 µM;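 active = activation above the screen-wide mean activation plus 3 SD, cut at about 130% in these data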;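 note: raw ratio to IFN-gamma control signal so 100% means no change and 0% no light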
STAT1 blocker = STAT1 signaling inhibitors, primary screen, cell-based, HTS, luciferase reporter; NIH 3T3 STAT1-luciferase reporter, IFN-gamma, luminescence; inhibition, % at 5.5 µM; 0.35% of 200,000 active;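 active = inhibition above a set limit, the mean inhibition across all tested compounds plus 3 SD, cut at about 34% in these data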;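 note: 0% = IFN-gamma with DMSO and 100% = IFN-gamma with 300 µM nifuroxazide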
STAT3 inh-1 = IL-6 driven STAT3 reporter inhibitors, primary screen, U3A cells, luciferase, luminescence, MLSCN library | inhibition, % at 5.5 µM | IL-6 STAT3-luciferase reporter; host cell line lacks STAT1 | AID 862, 2007 | 0.89% of 190,000 active;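 active = inhibition above the mean inhibition across all screened compounds plus 3 SD, cut at about 44% in these data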;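 note: 0% = DMSO only wells and 100% = 100 µM nifuroxazide control wells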
HSV replic up = enhancers of HSV replication in host cells, fold increase, host cell viability; HSV replication augmentation in cells; maximum fold increase; 0.005% of 220,000 active; AID 1956, 2009; in the data active = maximum fold increase above about 1.5; tested in PC3 cells
STAT3 activator = IL-6 driven STAT3 reporter potentiators, primary screen, U3A cells, luciferase, luminescence, MLSCN library | AID 871, 2007 | IL-6 STAT3-luciferase reporter; 100% = signal with IL-6 EC80 alone | activation (% of control), % at 5.6 µM | 0.91% of 190,000 active;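 active = activation above the screen-wide mean of compound activation plus 3 SD, cut at about 130% in these data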;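 note: 0% = background luminescence of wells with medium and substrate only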
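Detection: reporter luminescence signal / Assay system: STAT1-lacking human U3A cells, STAT3 luciferase reporter / Incubation: compound pre-incubation 1 h before IL-6, then 6 h stimulation at 37 °C / Control set: IL-6-only high control / Read-out: % activation relative to IL-6 control / Probe or stimulus: Interleukin-6, 33 ng/mL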
Cl transport mod = KCC2 cotransporter modulators, thallium flux, primary screen, cell-based, HEK293 KCC2, FluoZin-2 fluorescence, MLSMR; Solute carrier family 12 member 5 (Homo sapiens), Q9H2X9; KCC2 cells, thallium flux FluoZin-2 fluorescence; B-score of Tl+ flux slope (higher = more flux/activation; lower = inhibition) at 10 µM; 2.2% of 190,000 active; AID 1456, 2008;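 active = thallium flux slope and its plate-corrected score both differing from the plate sample mean at a set confidence after two filtering rounds, in either direction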;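 note: slope of fluorescence scaled to starting intensity during 10 to 20 s after thallium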
Target sequence (Q9H2X9 whole entry, looked up): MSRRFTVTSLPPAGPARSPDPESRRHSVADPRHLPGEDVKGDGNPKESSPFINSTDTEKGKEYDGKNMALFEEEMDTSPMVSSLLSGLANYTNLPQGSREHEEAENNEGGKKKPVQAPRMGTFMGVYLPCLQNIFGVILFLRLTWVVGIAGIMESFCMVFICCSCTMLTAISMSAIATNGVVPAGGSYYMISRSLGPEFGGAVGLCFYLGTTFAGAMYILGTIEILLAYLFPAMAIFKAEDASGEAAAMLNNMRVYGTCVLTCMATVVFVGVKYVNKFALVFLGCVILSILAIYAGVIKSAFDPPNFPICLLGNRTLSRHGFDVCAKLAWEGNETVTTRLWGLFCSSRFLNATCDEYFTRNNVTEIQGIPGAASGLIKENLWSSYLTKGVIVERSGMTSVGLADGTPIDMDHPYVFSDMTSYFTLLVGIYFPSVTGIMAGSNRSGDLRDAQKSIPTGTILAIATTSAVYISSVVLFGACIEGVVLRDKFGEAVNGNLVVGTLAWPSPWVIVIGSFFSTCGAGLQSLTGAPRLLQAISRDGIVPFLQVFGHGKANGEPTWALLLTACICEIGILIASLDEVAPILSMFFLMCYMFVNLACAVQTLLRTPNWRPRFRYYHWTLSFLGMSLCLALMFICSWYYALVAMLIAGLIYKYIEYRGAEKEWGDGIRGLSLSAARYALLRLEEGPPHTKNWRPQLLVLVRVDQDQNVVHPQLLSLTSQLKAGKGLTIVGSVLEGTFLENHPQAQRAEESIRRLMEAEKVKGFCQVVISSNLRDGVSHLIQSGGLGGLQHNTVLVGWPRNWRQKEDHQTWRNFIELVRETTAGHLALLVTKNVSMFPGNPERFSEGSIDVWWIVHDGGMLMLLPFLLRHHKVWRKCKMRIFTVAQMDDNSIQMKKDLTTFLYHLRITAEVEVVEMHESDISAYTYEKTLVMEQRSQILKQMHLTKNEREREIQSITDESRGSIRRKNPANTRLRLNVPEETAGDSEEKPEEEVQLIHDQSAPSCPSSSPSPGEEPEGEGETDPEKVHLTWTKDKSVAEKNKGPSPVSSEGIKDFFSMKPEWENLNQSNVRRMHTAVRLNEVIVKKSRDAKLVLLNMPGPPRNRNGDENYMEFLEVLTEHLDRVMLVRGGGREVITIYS
STAT3 inh-2 = STAT3 reporter inhibitors, retest of hits, confirmation, U3A cells, luciferase, luminescence; 45% of 1,200 active; IL-6 STAT3 luciferase reporter; cell line lacks STAT1; shares compounds with STAT3 inh-1; inhibition, % at 5.7 µM;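 active = inhibition above the hit cutoff computed for the primary STAT3 screen, cut at about 44% in these data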;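 note: 0% = IL-6 plus DMSO and 100% = IL-6 plus nifuroxazide control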
NFkB inh 2 = NF-kB reporter inhibitors in human cells, confirmation, counter-screen for STAT3 inhibitor project, cell-based, HEK293T, luciferase, TNF-alpha stimulus | shares compounds with STAT3 inh-1 | 36% of 1,200 active | inhibition, % at 5.7 µM | TNF-alpha induced;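 active = inhibition above the mean of solvent-only control wells plus 3 SD, cutoff set per campaign, cut at about 13% in these data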;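 note: 0% = TNF-alpha with DMSO and 100% = TNF-alpha with MG high control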
STAT1 inh 2 = STAT1 reporter inhibitors, IFN-gamma induced, confirmation, counter-screen for STAT3 inhibitor project, cell-based, NIH 3T3, luciferase luminescence | shares compounds with STAT3 inh-1 | NIH 3T3 STAT1-luciferase reporter | inhibition, % at 5.7 µM | 27% of 1,200 active | AID 1317, 2008;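 active = inhibition above the mean plus 3 SD of solvent-only control wells, limit set per screening run, cut at about 16% in these data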;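 note: 0% = DMSO with IFN-gamma and 100% = nifuroxazide control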
Active calls of the source: *; i = inactive; nt = no result given.

SMILES | STAT1 act | STAT1 blocker | STAT3 inh-1 | HSV replic up | STAT3 activator | Cl transport mod | others
CC(SCC(=O)Nc1ccc(S(=O)(=O)N2CCCCC2)cc1)C(=O)O (stereo unspecified) | 104.7 | -5.1 | -2.6 | i | 107.8 | 1.32
Cc1nc2ccccn2c1C(=O)CSc1cccc(Cl)c1 | 100.2 | -0.9 | 16.4 | i | 88.3 | -0.0262
COc1ccccc1NC(=O)c1ccccc1NS(=O)(=O)c1cccs1 | 100.2 | -0.6 | 9.3 | i | 95.6 | -0.815
COc1ccc2c(c1)oc(=O)c1c3ccccc3[nH]c21 | 128.0 | -31.9 | 59.9* | i | 53.0 | -1.11 | STAT3 inh-2=62.2*;NFkB inh 2=-10.1;STAT1 inh 2=-53.1
COc1ccc(CCNc2c(C)c(C)nc3ncnn23)cc1 | 78.3 | 23.7 | 82.4* | i | 35.7 | nt | STAT3 inh-2=84.6*;NFkB inh 2=31.8*;STAT1 inh 2=25.6*
CN1\C(=C/C=C/C=C/C=[N+](C)C)C(C)(C)c2ccccc21 | 69.9 | 31.4 | 53.9* | nt | 57.8 | nt | STAT3 inh-2=33.9;NFkB inh 2=2.3;STAT1 inh 2=28.9*
CC(=O)Nc1ccc(-c2csc(Nc3ccc(S(N)(=O)=O)cc3)n2)cc1 | 107.0 | -7.9 | 15.6 | i | 90.3 | -1.17
CC(C)(C)C(=O)CNS(=O)(=O)c1ccc(S(=O)(=O)NC2CCCC2)cc1 | 101.1 | -1.2 | 5.6 | i | 99.0 | nt
Cc1ccccc1C(=NCCCN(C)C)c1ccccc1C | 97.7 | 2.6 | -1.1 | i | 99.1 | -1.08
O=C1CSC(c2cccc([N+](=O)[O-])c2)N1c1ccccc1F (stereo unspecified) | 99.3 | -1.1 | 9.1 | i | 96.4 | -0.0293
O=C(NCc1cccnc1)c1c[nH]c2cc3c(cc2c1=O)OCCO3 | 94.7 | 5.8 | 60.2* | i | 55.2 | 0.461 | STAT3 inh-2=23.3;NFkB inh 2=-15.1;STAT1 inh 2=-23.3
O=C(Cc1ccc(Cl)cc1)Nc1ccncc1 | 77.4 | 23.0 | 52.4* | i | 57.9 | -0.0447 | STAT3 inh-2=55.5*;NFkB inh 2=16.7*;STAT1 inh 2=20.9*
CCOC(=O)C1=C(CSc2nc(CC)c(C)cc2C#N)OC(N)=C(C#N)C1c1ccccc1 (stereo unspecified) | 87.0 | 14.2 | 3.6 | i | 102.0 | -1.34
CCCCC[n+]1cccc2c3ccccc3ccc21 | 70.1 | 30.9 | 72.6* | i | 42.4 | -0.0666 | STAT3 inh-2=66.4*;NFkB inh 2=20.6*;STAT1 inh 2=24.3*
O=C(Nc1ccc(Br)cc1Cl)NC1CC1 | 89.5 | 10.7 | 33.5 | i | 78.3 | 0.0335
CCOC(=O)C1(Cc2cccc(OC)c2)CCCN(C(=O)CCc2cccnc2)C1 (stereo unspecified) | 120.6 | -24.4 | -5.9 | i | 107.0 | -0.512
O=C(CSc1nc(-c2ccccc2)nc2ccc(F)cc12)Nc1ccc(C(=O)O)cc1 | 97.2 | 1.4 | -7.6 | i | 107.9 | 0.368
O=C(O)CN1CCCCCC1=O | 92.4 | 7.0 | -4.2 | i | 104.8 | -0.682
COc1ccc(N2C(=O)CC(N3CCN(S(=O)(=O)c4cc(C)ccc4C)CC3)C2=O)cc1 (stereo unspecified) | 103.4 | -5.2 | -4.2 | i | 104.6 | -0.192
Clc1ccc(OCc2nc(-c3ccccn3)no2)c(Br)c1 | 106.7 | -7.5 | 57.3* | i | 56.4 | -0.712 | STAT3 inh-2=12.8;NFkB inh 2=-16.1;STAT1 inh 2=-123.9
COc1cccc(NC(=O)Nc2ccc3c(c2)nc(C)n3C)c1 | 92.4 | 6.6 | 53.7* | i | 56.7 | 0.365 | STAT3 inh-2=11.6;NFkB inh 2=-15.1;STAT1 inh 2=-39.2
CNC(=S)N(CCc1cccc(C)c1)Cc1cc2cc(OC)c(OC)cc2[nH]c1=O | 100.2 | -0.2 | -5.7 | i | 103.8 | 0.696
CC(C)c1nnc(NC(=O)c2ccc3c(c2)OCO3)s1 | 79.4 | 21.8 | 78.9* | i | 32.4 | 0.618 | STAT3 inh-2=48.5*;NFkB inh 2=4.2;STAT1 inh 2=-55.5
COc1ccc(OC)c(NC(=O)COC(=O)CCCN2C(=O)c3ccccc3C2=O)c1 | 98.6 | 1.6 | 7.1 | i | 96.2 | -0.529
COc1ccc(/C=N/Nc2nncc3ccccc23)cc1 | 120.5 | -22.4 | 64.2* | i | 45.3 | 0.53 | STAT3 inh-2=70.6*;NFkB inh 2=51.1*;STAT1 inh 2=33.0*

Source: PubChem BioAssay
